Assay outcomes from PubChem.
EBI2 block – EBI2 receptor antagonists, beta-arrestin recruitment, primary screen, cell-based, luminescence, 7a,25-OHC stimulation, uHTS; 7a,25-OHC stimulated; AID 651636, 2012; inhibition, % at 5 µM; G-protein coupled receptor 183 (Homo sapiens), P32249; 360,000 tested, 0.81% active; in the data active = inhibition above about 38%;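 also: enzyme fragment complementation signal reports receptor beta-arrestin coupling in cells; 0% = agonist plus DMSO wells and 100% = wells without agonist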
Target sequence (P32249 whole entry, looked up, the tested form may be a part): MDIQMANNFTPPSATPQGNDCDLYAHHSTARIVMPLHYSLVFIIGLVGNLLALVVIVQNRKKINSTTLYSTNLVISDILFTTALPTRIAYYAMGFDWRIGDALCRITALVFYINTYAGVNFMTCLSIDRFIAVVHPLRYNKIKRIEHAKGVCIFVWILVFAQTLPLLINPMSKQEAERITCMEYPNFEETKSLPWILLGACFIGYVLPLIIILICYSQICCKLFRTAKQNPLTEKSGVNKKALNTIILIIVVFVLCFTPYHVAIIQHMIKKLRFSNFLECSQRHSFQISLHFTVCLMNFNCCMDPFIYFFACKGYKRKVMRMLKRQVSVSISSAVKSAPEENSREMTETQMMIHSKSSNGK
APJ agonist – agonists of human apelin receptor APJ, primary screen, CHO-K1 cells, PathHunter beta-arrestin, luminescence; AID 2520, 2010; 330,000 tested, 0.11% active; activation, % at 20 µM; 0% DMSO wells, 100% apelin;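 active = activation more than six SD over the plate average, tested at 20 µM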;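 also: 0% = DMSO alone and 100% = apelin-13 at 10 nM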
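Assay system – PathHunter CHO-K1 APJ (AGTRL-1) beta-arrestin reporter cells · Compound – one dose, 20 µM compound, 1% DMSO · Timing – compound 90 min 25 °C, reagent 1 h · Measured by – luminescence from split beta-galactosidase complementation, Galacton Star/Emerald II substrate · Measure – beta-arrestin recruitment to APJ as agonist activity, luminescent signal · Benchmarks – DMSO vs Apelin-13 10 nM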
APJ antag – antagonists of human apelin receptor APJ, primary screen, CHO-K1 cells, beta-arrestin complementation, luminescence | P35414 | inhibition, % at 20 µM | 330,000 tested, 0.32% active | AID 2521, 2010;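 active = inhibition above about 40% at 20 µM, limit read from the data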;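 also: cells challenged with 10 nM apelin-13 agonist together with compound; plate controls were apelin-13 plus DMSO wells for no effect and DMSO wells lacking apelin-13 for full effect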
CXCR6 block – CXCR6 receptor inhibitors, primary screen, cell-based, beta-arrestin, luminescence, CHO-K1 PathHunter, 1536-well. AID 602244, 2012. C-X-C chemokine receptor type 6 (Homo sapiens), O00574. 360,000 tested, 0.36% active. inhibition, % at 20 µM; in the data active = inhibition above about 34%, passing the limit was not always enough;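 also: antagonist mode with CXCL16 agonist at 10 nM final; 0% = 10 nM CXCL16 with DMSO and 100% = unstimulated wells without agonist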
CCR6 antagonist – CCR6 receptor antagonists, primary screen, cell-based, CHO-K1, luminescence, beta-arrestin, uHTS | C-C chemokine receptor type 6 (Homo sapiens), P51684 | CHO-K1 CCR6 PathHunter beta-arrestin, CCL20-stimulated | inhibition, % at 20 µM | 340,000 tested, 0.49% active;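 active = compounds whose inhibition of the agonist-driven luminescence signal at 20 µM reaches about 50%, limit read from the data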;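 also: cells stimulated with CCL20 at 14 nM final; plate controls were DMSO with CCL20 for no effect and DMSO without agonist for full effect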
Target sequence (P51684 whole entry, looked up): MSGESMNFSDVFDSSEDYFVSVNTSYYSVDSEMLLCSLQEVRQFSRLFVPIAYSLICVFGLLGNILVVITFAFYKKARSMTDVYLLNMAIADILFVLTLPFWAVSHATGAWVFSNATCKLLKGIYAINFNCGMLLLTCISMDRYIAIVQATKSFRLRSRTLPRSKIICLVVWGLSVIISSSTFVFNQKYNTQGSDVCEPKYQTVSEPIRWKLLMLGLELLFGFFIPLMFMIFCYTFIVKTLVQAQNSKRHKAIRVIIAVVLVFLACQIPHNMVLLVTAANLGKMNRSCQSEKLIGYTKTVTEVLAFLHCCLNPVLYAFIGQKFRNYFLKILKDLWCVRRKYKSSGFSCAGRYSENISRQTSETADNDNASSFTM
EBI2 antag conf – EBI2 antagonist hit retest, beta-arrestin, confirmation, cell-based, single concentration, luminescence, 7a,25-OHC stimulation. 7a,25-OHC antagonism. AID 651997, 2013. inhibition, % at 5 µM. shares compounds with EBI2 block. 2,400 tested, 29% active;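 active = inhibition of at least 50%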
EBI2 ag – EBI2 agonist activity of antagonist hits, confirmation, counter-screen for EBI2 antagonist project, cell-based, single concentration, agonist mode, luminescence; shares compounds with EBI2 block; EBI2-expressing cells, 60 min; 0% vehicle, 100% 7α,25-dihydroxycholesterol control; activation, % at 5 µM; 2,400 tested, under 10 active; AID 652000, 2013;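 active = activation of at least 50%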
bGal cs – E. coli beta-galactosidase enzyme inhibition, confirmation, counter-screen for EBI2 antagonist project, biochemical, luminescence, single concentration. inhibition, % at 5 µM. shares compounds with EBI2 block. 2,400 tested, 1% active. AID 652176, 2013. purified beta-galactosidase, luminescent Galacton Star, 15 min;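 active = replicate-average signal at least 3 plate SD below neutral wells, shown as high inhibition, flagging enzyme-inhibiting false positives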;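 also: 0% = DMSO wells with enzyme and 100% = wells lacking enzyme; higher means stronger loss of beta-gal luminescence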
Active calls of the source: *; . = no result shown. Rows were chosen to be rich in hits. Some 1.5% of all compounds tested hit in one or more screens of this group.

SMILES	EBI2 block	APJ agonist	APJ antag	CXCR6 block	CCR6 antagonist	EBI2 antag conf	EBI2 ag	bGal cs
COc1cccc(NC(=O)Cn2c3ccc(OC)cc3c3nc4n(c(=O)c32)CCS4)c1	56.9*	2.6	-9.2	8.8	5.7	19.9	-1.0	-6.8
O=C(N/C(=C/c1cccc(Br)c1)C(=O)N1CCCCC1)c1ccco1	-2.4	.	.	4.2	.	.	.	.
Cc1nc2ccccc2n1C(c1cccnc1)c1nc2ccccc2[nH]1 (stereo not given)	-4.8	.	.	.	.	.	.	.
O=C1C=C(c2ccc3ccccc3c2)C[C@@H](c2ccc(F)cc2)C1	76.7*	-1.9	-11.7	3.8	5.0	42.8	-0.9	-7.7
O=C(Nc1ccc(Oc2ccccc2)nc1)[C@H]1O[C@@H](n2ccc(=O)[nH]c2=O)[C@H](O)[C@@H]1O	-4.1	.	.	-3.7	.	.	.	.
OC[C@@H]1CN(Cc2ccc(Cl)cc2)C[C@H](n2cnc3c(NC4CCC4)ncnc32)O1	44.5*	.	.	3.9	.	25.7	0.4	7.0
CC(=O)c1cccc(NC(=O)c2ccc(OC3CSC3)cc2)c1	13.0	-2.2	10.9	-4.4	0.0	.	.	.
COc1ccc(N2CCN(C(=O)CSc3ccc(C)cc3)CC2)cc1	63.6*	-2.5	2.6	3.7	5.4	58.4*	0.7	2.9
COCC(=O)N(C)C[C@@H]1Oc2ncc(Br)cc2C(=O)N([C@@H](C)CO)C[C@H]1C	-0.9	.	.	1.4	.	.	.	.
COc1ccccc1N1CCN(C(=O)/C=C/c2ccc(C)cc2)CC1	93.1*	1.1	-2.9	-5.9	18.7	84.8*	1.5	2.5
O=C(N/N=C/c1cc(Br)cc(Br)c1O)c1ccncc1	.	0.9	-42.3	.	-9.4	.	.	.
CCN(CC)CCSc1nnc2c3cc(C)ccc3n(Cc3ccccc3)c2n1	74.1*	-1.5	18.8	2.5	17.4	51.9*	1.2	-0.6
CCN1C(=O)[C@@H]2[C@@H]3CN(S(=O)(=O)c4ccc(C)cc4)[C@@H](c4ccccc4F)[C@@H]3C(=O)C[C@@H]2C1=O	-6.1	.	.	-7.4	.	.	.	.
COc1ccc(-c2cc(C(=O)N3CCN(S(=O)(=O)c4ccccc4)CC3)[nH]n2)cc1	48.3*	0.3	2.6	-3.5	0.4	26.9	0.3	8.5
O=C(COc1ccc(Br)cc1)c1ccc2c(c1)CCCC2	75.2*	3.5	-8.0	-3.3	30.6	35.5	1.7	2.5
CCN1CCN(C(C(=O)NC2CCCCC2)c2cc3ccccc3o2)CC1 (stereo not given)	-2.4	.	.	6.2	.	.	.	.
CCNC(=O)C1(C)CCCN(Cc2ccccc2-c2ccccc2)C1 (stereo not given)	2.8	.	.	6.3	.	.	.	.
CCc1ccc(N2CC(C(=O)Nc3cc(C)ccc3F)CC2=O)cc1 (stereo not given)	52.7*	1.6	-3.3	3.1	1.3	46.4	0.2	8.9
COc1cccc(C(=O)Nc2ccc3c(c2)OC[C@H](C)N(C(=O)C2CCCC2)C[C@@H](C)[C@@H](OC)CN(C)C3=O)c1	-10.9	.	.	.	.	.	.	.
CCc1nc2c(OCc3cccc(OC)c3)cccn2c1N(C)C(=O)c1ccc(OC)cc1	-1.5	.	.	1.7	.	.	.	.
Cc1ccnc(NC(=O)c2oc3ccccc3c2C)c1	11.2	1.3	6.7	-3.8	15.7	.	.	.
O=C(c1cc2c(s1)-c1ccccc1OC2)N1CCN(c2ccccn2)CC1	44.7*	-3.4	-54.8	2.7	13.8	33.8	0.0	-7.1
Cc1ccc(S(=O)(=O)N2C(c3ccccc3)CC(=O)C3CN(S(=O)(=O)c4ccc(Cl)cc4)C(c4ccccc4)CC32)cc1 (stereo not given)	5.4	.	.	.	.	.	.	.
O=C(C(=Cc1ccc(F)cc1)c1ccccc1)c1ccc(O)cc1	-3.1	.	.	0.3	12.5	.	.	.
O=C(NCc1ccccc1F)C1CCCN(C(=O)Nc2ccc(F)cc2)C1 (stereo not given)	15.6	0.0	-24.4	-6.5	12.3	.	.	.
SMILES	EBI2 block	APJ agonist	APJ antag	CXCR6 block	CCR6 antagonist	EBI2 antag conf	EBI2 ag	bGal cs
CCc1ccc(C(O)c2ncc(-c3cccc(OC)c3)[nH]2)cc1 (stereo not given)	0.0	.	.	-3.9	.	.	.	.
O=C(NCc1ccc(Cl)c(Cl)c1)c1cc(C2CCCCN2C(=O)c2ccccn2)on1 (stereo not given)	0.4	.	.	-4.2	.	.	.	.
CC(C)C[C@@H](CN1CCC[C@@H]1CN1C(=S)NC[C@@H]1Cc1ccc(O)cc1)N1C[C@H](Cc2ccccc2)N(CCc2ccccc2)C1=S	47.1*	.	.	0.4	.	5.7	-1.1	-7.1
CCc1ccc(N2CC(C(=O)Nc3ccc(S(=O)(=O)N4CCOCC4)cc3)CC2=O)cc1 (stereo not given)	52.3*	-1.8	-6.8	-5.7	14.7	43.0	-0.4	7.1
CN(C)c1cccc(NC(=O)C2(C)CC2(Cl)Cl)c1 (stereo not given)	6.8	3.2	-11.9	3.1	0.8	.	.	.
O=C(COc1ccc(Br)cc1)N/N=C1/SCC(=O)N1Cc1ccccc1	48.8*	1.2	5.8	-11.4	0.1	11.7	0.8	5.3
CCc1nc2c(OCC(=O)C(C)(C)C)cccn2c1N(C)C(=O)c1ccc(C)cc1	6.6	.	.	0.7	.	.	.	.
CC(C)c1ccc(CN2CCC2(C)C(=O)Nc2cccc(Oc3ccccc3)c2)cc1 (stereo not given)	18.5	.	.	10.8	.	.	.	.
Oc1cccc(-c2nc3c4c(ncn3n2)-c2ccccc2CC42CCCC2)c1	46.7*	-0.4	-18.7	-7.6	-8.2	30.7	2.1	9.0
COc1ccc(S(=O)(=O)N2CCCCC2)cc1NC(=O)C1CC1(Cl)Cl (stereo not given)	6.9	.	.	-1.4	.	.	.	.
O=C(COc1ccc(Br)cc1)N1CCC(c2ccccc2)C1 (stereo not given)	87.2*	-5.4	7.8	5.7	9.4	84.2*	-1.3	5.3
O=C(/C=C/c1ccc(F)cc1)N1CCN(S(=O)(=O)/C=C/c2ccccc2)CC1	94.6*	0.0	-24.2	2.3	22.7	88.9*	0.1	7.6
Oc1ccc(C[C@H]2CNC(=S)N2CC2CCCN2C[C@H](Cc2ccc(O)cc2)N2C[C@H](Cc3ccccc3)N(CCc3ccccc3)C2=S)cc1 (stereo not given in full)	41.9*	.	.	5.9	10.9	17.0	-0.5	8.0
COC(=O)c1c(NC(NC(=O)CC(C)C)C(Cl)(Cl)Cl)sc2c1CCC2 (stereo not given)	64.2*	1.1	16.9	-2.2	1.8	12.5	0.5	6.2
